Measured values taken from ChEMBL document CHEMBL1121674, “Gastric antisecretory agents. 2. Antisecretory activity of 9-[(aminoalkyl)thio]-9H-xanthenes and 5-[(aminoalkyl)thio]-5H-[1]benzopyrano[2,3-b]pyridines” (1981).

What was measured:
Canis familiaris [1] = assay: Percent reduction of histamine stimulated gastric acid secretion in adult mongrel dog after peroral administration of compound at 8 mg/kg; format: functional, Canis lupus familiaris, Stomach; conditions: route oral
Summary of the method: (§1)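 Heidenhain-pouch mongrel dogs given histamine infusion at 0.4 (μg/kg)/min. Compound given orally by gavage 1 h after infusion start. 30-min secretions collected and titrated for acid. AO = volume × acid concentration, summed over 3 h after dosing and expressed against 3-h control AO in the same dog. % inhibition = 100 − percent of control. Usually a single dog.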

Canis familiaris [2] = assay: Percent reduction of histamine stimulated gastric acid secretion in adult mongrel dog after intravenous administration at 5 mg/kg.; format: functional, Canis lupus familiaris, Stomach
Summary of the method: (§2)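 Heidenhain-pouch mongrel dogs given histamine infusion at 0.4 (μg/kg)/min. Compound given iv 1 h after infusion start. 30-min collections, volume recorded and aliquot titrated for acid. AO = volume × acid concentration, summed for 3 h post-dose and divided by 3-h control AO from the same dog. % inhibition = 100 − percent of control. Usually one dog per compound.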

Rattus norvegicus = assay: Percent reduction of gastric acid secretion in pylorus ligated rat after intraperitoneal administration at 40 mg/kg.; format: functional, Stomach
Summary of the method: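 Male Charles River CD outbred albino rats, 150-200 g, pylorus ligated; compound dissolved in 2.5% Tween 80 and given ip (0.5 mL/200 g) at ligation. Stomachs removed after 4 h. Gastric content volume recorded, acid titrated with 0.1 N NaOH to pH 7.0, AO in mequiv/4 h. Six rats per compound, eight controls; % inhibition = 100 − 100×(mean test AO/mean control AO); Student's t test.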

Canis familiaris [3] = assay: Percent reduction of histamine stimulated gastric acid secretion in adult mongrel dog after peroral administration of compound at 8 mg/kg; Animal vomited upon compound administration; format: functional, organism-based; design: dose 8 mg/kg; conditions: Canis lupus familiaris, Stomach; summary of the method: as §1
Canis familiaris [4] = assay: Percent reduction of histamine stimulated gastric acid secretion in adult mongrel dog after intravenous administration of compound at 5 mg/kg; stimulated gastric acid secretion; format: functional, organism-based; design: dose 5 mg/kg; conditions: Canis lupus familiaris, Stomach; summary of the method: as §2

COc1ccc2c(c1)Oc1ccccc1C2SCCN1CCCCC1.Cl (stereo not drawn)
Reduction (Canis familiaris [1]): <30% | Reduction (Canis familiaris [2]): <58% | Reduction (Rattus norvegicus): 47%

Cl.c1ccc2c(c1)Oc1ccccc1C2SCCN1CCOCC1
Reduction (Canis familiaris [1]): <30% | Reduction (Canis familiaris [2]): 56% | Reduction (Rattus norvegicus): 93%

Cl.c1ccc2c(c1)Oc1ccccc1C2SCCCN1CCCCC1
Reduction (Canis familiaris [2]): 30% | Reduction (Rattus norvegicus): 88%

CN(C)CCSC1c2ccccc2Oc2ccccc21.Cl
Reduction (Canis familiaris [2]): <30% | Reduction (Rattus norvegicus): 65%

COc1ccc2c(c1)Oc1ccccc1C2SCCN1CCOCC1.Cl (stereo not drawn)
Reduction (Canis familiaris [1]): <30% | Reduction (Canis familiaris [2]): 77% | Reduction (Rattus norvegicus): 44%

Cl.c1ccc2c(c1)Oc1ccccc1C2SCCN1CCCCC1
Reduction (Canis familiaris [2]): <30% | Reduction (Rattus norvegicus): 98%

Cc1ccc2c(c1)C(SCCN1CCCCC1)c1ccccc1O2.Cl (stereo not drawn)
Reduction (Canis familiaris [2]): <30% | Reduction (Rattus norvegicus): 88%

Cc1cccc2c1Oc1ccccc1C2SCCN1CCOCC1.Cl (stereo not drawn)
Reduction (Canis familiaris [2]): <30% | Reduction (Rattus norvegicus): 71%

Cc1cccc2c1Oc1ccccc1C2SCCN1CCCCC1.Cl (stereo not drawn)
Reduction (Canis familiaris [2]): <30% | Reduction (Rattus norvegicus): 85%

Cl.NCCCSC1c2ccccc2Oc2ccccc21
Reduction (Canis familiaris [2]): 68% | Reduction (Rattus norvegicus): 44% | Reduction (Canis familiaris [3]): Animal vomited upon compound administration

Cl.c1ccc2c(c1)Oc1ncccc1C2SCCN1CCOCC1 (stereo not drawn)
Reduction (Canis familiaris [2]): 66% | Reduction (Rattus norvegicus): 64%

Cl.NCCSC1c2ccccc2Oc2ccccc21
Reduction (Canis familiaris [2]): <30% | Reduction (Rattus norvegicus): 35%

Cl.c1ccc2c(c1)Oc1ncccc1C2SCCCN1CCOCC1 (stereo not drawn)
Reduction (Rattus norvegicus): 62%

Cl.c1ccc2c(c1)Oc1ccccc1C2SCCCN1CCOCC1
Reduction (Canis familiaris [2]): 47% | Reduction (Rattus norvegicus): 98%

COc1ccc2c(c1)C(SCCN1CCCCC1)c1ccccc1O2.Cl (stereo not drawn)
Reduction (Canis familiaris [2]): <30% | Reduction (Rattus norvegicus): 73%

Cl.Clc1cccc2c1Oc1ccccc1C2SCCN1CCOCC1 (stereo not drawn)
Reduction (Canis familiaris [2]): 42% | Reduction (Rattus norvegicus): 86%

CN/C(=N\CCSCc1nc[nH]c1C)NC#N [CIMETIDINE]
Reduction (Canis familiaris [1]): 86% | Reduction (Canis familiaris [2]): 84% | Reduction (Rattus norvegicus): 74%

Cl.Clc1cccc2c1Oc1ccccc1C2SCCN1CCCCC1 (stereo not drawn)
Reduction (Canis familiaris [2]): 44% | Reduction (Rattus norvegicus): 87%

Cc1ccc2c(c1)C(SCCN1CCOCC1)c1ccccc1O2.Cl (stereo not drawn)
Reduction (Canis familiaris [2]): 50% | Reduction (Rattus norvegicus): 93%

CN(C)CCSC1c2ccccc2Oc2ccc(Cl)cc21.Cl (stereo not drawn)
Reduction (Canis familiaris [2]): <30% | Reduction (Rattus norvegicus): 55%

Cl.NCCCSC1c2ccccc2Oc2ccc(Cl)cc21 (stereo not drawn)
Reduction (Canis familiaris [2]): 39% | Reduction (Rattus norvegicus): 89%

CN(C)CCSC1c2ccccc2Oc2ncccc21.Cl (stereo not drawn)
Reduction (Canis familiaris [2]): <30% | Reduction (Rattus norvegicus): 79%

Cl.NCCSC1c2ccccc2Oc2ccc(Cl)cc21 (stereo not drawn)
Reduction (Canis familiaris [2]): <30% | Reduction (Rattus norvegicus): 74%

COc1ccc2c(c1)C(SCCN1CCOCC1)c1ccccc1O2.Cl (stereo not drawn)
Reduction (Rattus norvegicus): 94% | Reduction (Canis familiaris [4]): stimulated gastric acid secretion

Cl.NCCSC1c2ccccc2Oc2ncccc21 (stereo not drawn)
Reduction (Canis familiaris [2]): <30% | Reduction (Rattus norvegicus): <30%

Cc1ccc2c(c1)C(SCCCN)c1ccccc1O2.Cl (stereo not drawn)
Reduction (Canis familiaris [1]): <50% | Reduction (Canis familiaris [2]): 80% | Reduction (Rattus norvegicus): 100%

Cc1cccc2c1Oc1ccccc1C2SCCCN.Cl (stereo not drawn)
Reduction (Canis familiaris [2]): 87% | Reduction (Rattus norvegicus): 71% | Reduction (Canis familiaris [3]): Animal vomited upon compound administration

Cl.NCCCSC1c2ccccc2Oc2c(Cl)cccc21 (stereo not drawn)
Reduction (Canis familiaris [2]): 33% | Reduction (Rattus norvegicus): 99%

Cl.Clc1ccc2c(c1)Oc1ccccc1C2SCCN1CCOCC1 (stereo not drawn)
Reduction (Canis familiaris [2]): 39% | Reduction (Rattus norvegicus): 70%

Cl.c1ccc2c(c1)Oc1ncccc1C2SCCN1CCCCC1 (stereo not drawn)
Reduction (Canis familiaris [1]): <30% | Reduction (Canis familiaris [2]): 63% | Reduction (Rattus norvegicus): 61%

Cl.Clc1ccc2c(c1)Oc1ccccc1C2SCCN1CCCCC1 (stereo not drawn)
Reduction (Canis familiaris [2]): <30% | Reduction (Rattus norvegicus): 80%

Cl.NCCCSC1c2ccccc2Oc2cc(Cl)ccc21 (stereo not drawn)
Reduction (Canis familiaris [2]): <30% | Reduction (Rattus norvegicus): 79%

COc1ccc2c(c1)C(SCCN(C)C)c1ccccc1O2.Cl (stereo not drawn)
Reduction (Canis familiaris [2]): <30% | Reduction (Rattus norvegicus): 63%
